Consider 1 molecule from ChEMBL document CHEMBL4190276, “Design, synthesis and evaluation of coumarin-pargyline hybrids as novel dual inhibitors of monoamine oxidases and amyloid-β aggregation for the treatment of Alzheimer's disease” (Eur J Med Chem, 2017).

Series [1] addresses T1, Amine oxidase [flavin-containing] B (Homo sapiens, UniProt P27338).
T1 sequence (P27338 whole entry): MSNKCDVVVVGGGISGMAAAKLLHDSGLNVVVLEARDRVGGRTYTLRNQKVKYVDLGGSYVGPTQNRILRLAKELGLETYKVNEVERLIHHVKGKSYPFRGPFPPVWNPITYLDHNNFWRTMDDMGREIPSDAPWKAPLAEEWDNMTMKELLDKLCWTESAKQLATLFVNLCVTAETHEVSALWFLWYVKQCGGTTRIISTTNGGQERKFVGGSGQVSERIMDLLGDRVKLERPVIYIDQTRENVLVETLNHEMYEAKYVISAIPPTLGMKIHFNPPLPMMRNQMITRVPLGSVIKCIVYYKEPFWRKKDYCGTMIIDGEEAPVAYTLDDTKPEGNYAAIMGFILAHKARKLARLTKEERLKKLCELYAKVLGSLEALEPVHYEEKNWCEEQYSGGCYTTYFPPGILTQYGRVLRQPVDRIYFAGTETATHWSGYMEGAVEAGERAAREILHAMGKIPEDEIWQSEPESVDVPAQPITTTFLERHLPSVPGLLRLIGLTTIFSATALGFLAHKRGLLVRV
Kind of series: Irreversible inhibition of recombinant human MAO-B at 30 nM using p-tyramine as substrate preincubated for 15 to 60 mins followed by substrate addition and subsequent two-fold enzyme dilution measured after 15 mins by amplex red reagent based fluorescence assay. The note with it: 0.25 h, 0.03 µM.

The target in series [2] is T2, Amine oxidase [flavin-containing] A (Homo sapiens, UniProt P21397).
T2 sequence (P21397 whole entry): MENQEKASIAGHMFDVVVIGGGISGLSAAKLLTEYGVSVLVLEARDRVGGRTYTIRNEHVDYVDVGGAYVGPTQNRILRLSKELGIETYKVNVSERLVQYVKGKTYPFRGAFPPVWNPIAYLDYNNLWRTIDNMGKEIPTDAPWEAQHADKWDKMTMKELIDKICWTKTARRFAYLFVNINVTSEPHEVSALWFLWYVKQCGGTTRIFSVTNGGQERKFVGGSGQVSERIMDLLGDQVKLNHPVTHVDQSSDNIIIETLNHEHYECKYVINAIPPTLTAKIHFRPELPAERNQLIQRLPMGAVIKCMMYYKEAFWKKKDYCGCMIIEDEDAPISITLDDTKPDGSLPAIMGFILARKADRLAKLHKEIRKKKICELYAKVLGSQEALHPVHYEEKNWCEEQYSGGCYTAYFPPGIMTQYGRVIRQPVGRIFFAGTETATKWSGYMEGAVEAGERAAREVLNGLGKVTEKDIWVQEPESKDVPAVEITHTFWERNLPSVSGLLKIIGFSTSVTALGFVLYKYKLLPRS
Kind of series: Inhibition of recombinant human MAO-A using p-tyramine as substrate preincubated for 15 mins followed by substrate addition measured after 20 mins by amplex red reagent based fluorescence assay.

Series [3] addresses T1, Amine oxidase [flavin-containing] B. The series can be described thus: Inhibition of recombinant human MAO-B using p-tyramine as substrate preincubated for 15 mins followed by substrate addition measured after 20 mins by amplex red reagent based fluorescence assay.
The species entered for another series is Homo sapiens. Kind of series: Selectivity index, ratio of IC50 for recombinant human MAO-A to IC50 for recombinant human MAO-B. In short, it runs like this:
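Commercial human MAO-A (1.1 μg protein) and MAO-B (7.5 μg protein) adjusted to equal velocity (165 pmol p-tyramine/min). Compounds from 10 mM DMSO stock diluted in 0.05 M potassium phosphate, pH 7.4. Preincubated with enzyme 15 min at 37 °C in the dark; 200 μM Amplex Red, 2 U/mL HRP, 2 mM p-tyramine added for 20 min at 37 °C.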

For series [4], the target named is Amyloid-beta precursor protein (Homo sapiens) (UniProt P05067). Kind of series: Inhibition of self-induced Amyloid beta (1 to 42) (unknown origin) aggregation at 25 uM after 48 hrs by thioflavin T-based fluorometric assay relative to control. In short, it runs like this: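 Aβ1-42 stock (2000 μM in 1% ammonium hydroxide) diluted in 50 mM phosphate pH 7.4. Peptide (final 25 μM) incubated with or without compound (25 μM) at 37 °C for 48 h. Then diluted in 50 mM glycine-NaOH pH 8.0 containing 5 μM thioflavin T, read after 5 min (ex 446/em 490 nm). Inhibition = (1 − IFi/IFc) × 100 after blank subtraction. Mean ± SD of three independent experiments.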

Series [5] in a line: Permeability of the compound in PBS/EtOH at […] after 16 hrs by PAMPA. Type of series: ADME. The note with it: read-out: Peff.
The subject of another series is PC-12. Kind of series: Cytotoxicity against rat PC12 cells assessed as reduction in cell viability up to 100 uM after 24 hrs by MTT assay. The following applies: pc-12, 24 h. The class given is cell-based. Summed up:
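PC12 cells grown at 37 °C, 5% CO2 in DMEM with 10% bovine calf serum and penicillin/streptomycin; seeded 10,000 cells/well, switched to serum-free medium, then exposed to compound (0–100 μM) for 24 h. MTT added for 4 h at 37 °C, formazan dissolved in DMSO, absorbance read at 570 nm (reference 630 nm). Mean ± SD of three independent experiments.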

The subject of series [6] is Mus musculus. Kind of series: Acute toxicity in Kunming mouse assessed as mortality at 2.4 mmol/kg, po administered as single dose via gavage measured continuously for first 4 hrs, intermittently for next 24 hrs and occasionally thereafter for 14 days. The class given is organism-based. The note with it: in vivo. Summed up: (§1)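 Male KM mice (22 days old, 18–20 g), 15 in total, randomly split into 3 groups of 5. Kept on a 12 h light/dark cycle at 20-22 °C and 60-70% humidity, fasted overnight with free water. Single oral dose of 2.4 mmol/kg suspended in 0.5% CMC-Na. Mortality, behaviour, water and food intake, and body weight followed over 14 days.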

Series [7] relates to Mus musculus. The series can be described thus: Acute toxicity in Kunming mouse assessed as abnormal change in water consumption at 2.4 mmol/kg, po administered as single dose via gavage measured continuously for first 4 hrs, intermittently for next 24 hrs and occasionally thereafter for 14 days. Type of series: organism-based. The note with it: in vivo. In short, it runs like this:
as §1

In series [8] the test system is Mus musculus. The series can be described thus: Acute toxicity in Kunming mouse assessed as abnormal change in food consumption at 2.4 mmol/kg, po administered as single dose via gavage measured continuously for first 4 hrs, intermittently for next 24 hrs and occasionally thereafter for 14 days. Type of series: organism-based. The note with it: in vivo. In short, it runs like this:
as §1

For series [9], the system named is Mus musculus. Kind of series: Acute toxicity in Kunming mouse assessed as abnormal change in body weight at 2.4 mmol/kg, po administered as single dose via gavage measured continuously for first 4 hrs, intermittently for next 24 hrs and occasionally thereafter for 14 days. Type of series: organism-based. The following applies: in vivo. Summed up:
as §1

Series [10] deals with Mus musculus. Kind of series: Cardiotoxicity in Kunming mouse at 2.4 mmol/kg, po administered as single dose via gavage measured continuously for first 4 hrs, intermittently for next 24 hrs and occasionally thereafter for 14 days by […]. The following applies: in vivo. Type of series: toxicity, organism-based. Summed up:
(§2)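 Male KM mice (18–20 g) received a single oral 2.4 mmol/kg dose in 0.5% CMC-Na suspension after an overnight fast. All animals were sacrificed on day 14 after dosing, and heart, liver and kidneys were examined macroscopically for damage.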

For series [11], the system named is Mus musculus. The series can be described thus: Hepatotoxicity in Kunming mouse at 2.4 mmol/kg, po administered as single dose via gavage measured continuously for first 4 hrs, intermittently for next 24 hrs and occasionally thereafter for 14 days by […]. Type of series: toxicity, organism-based. The note with it: in vivo. In short, it runs like this:
as §2

The subject of series [12] is Mus musculus. The series can be described thus: Nephrotoxicity in Kunming mouse at 2.4 mmol/kg, po administered as single dose via gavage measured continuously for first 4 hrs, intermittently for next 24 hrs and occasionally thereafter for 14 days […]. The following applies: in vivo. The class given is toxicity, organism-based. In short, it runs like this:
as §2

Series [13] concerns Mus musculus. Kind of series: Acute toxicity in Kunming mouse assessed as effect on serum AST level at 2.4 mmol/kg, po administered as single dose via gavage measured continuously for first 4 hrs, intermittently for next 24 hrs and occasionally thereafter for 14 days. Type of series: organism-based. The following applies: in vivo. In short, it runs like this: (§3)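 Male KM mice (18–20 g), fasted overnight, given one oral 2.4 mmol/kg dose suspended in 0.5% CMC-Na. On day 14, orbital blood was collected before decapitation and serum AST and ALT activities measured against a control group. Mean ± SD of three independent experiments.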

The test system of series [14] is Mus musculus. The series can be described thus: Acute toxicity in Kunming mouse assessed as effect on serum ALT level at 2.4 mmol/kg, po administered as single dose via gavage measured continuously for first 4 hrs, intermittently for next 24 hrs and occasionally thereafter for 14 days. Type of series: organism-based. The note with it: in vivo. In short, it runs like this: as §3

Amyloid-beta precursor protein (Homo sapiens), sequence (P05067 whole entry): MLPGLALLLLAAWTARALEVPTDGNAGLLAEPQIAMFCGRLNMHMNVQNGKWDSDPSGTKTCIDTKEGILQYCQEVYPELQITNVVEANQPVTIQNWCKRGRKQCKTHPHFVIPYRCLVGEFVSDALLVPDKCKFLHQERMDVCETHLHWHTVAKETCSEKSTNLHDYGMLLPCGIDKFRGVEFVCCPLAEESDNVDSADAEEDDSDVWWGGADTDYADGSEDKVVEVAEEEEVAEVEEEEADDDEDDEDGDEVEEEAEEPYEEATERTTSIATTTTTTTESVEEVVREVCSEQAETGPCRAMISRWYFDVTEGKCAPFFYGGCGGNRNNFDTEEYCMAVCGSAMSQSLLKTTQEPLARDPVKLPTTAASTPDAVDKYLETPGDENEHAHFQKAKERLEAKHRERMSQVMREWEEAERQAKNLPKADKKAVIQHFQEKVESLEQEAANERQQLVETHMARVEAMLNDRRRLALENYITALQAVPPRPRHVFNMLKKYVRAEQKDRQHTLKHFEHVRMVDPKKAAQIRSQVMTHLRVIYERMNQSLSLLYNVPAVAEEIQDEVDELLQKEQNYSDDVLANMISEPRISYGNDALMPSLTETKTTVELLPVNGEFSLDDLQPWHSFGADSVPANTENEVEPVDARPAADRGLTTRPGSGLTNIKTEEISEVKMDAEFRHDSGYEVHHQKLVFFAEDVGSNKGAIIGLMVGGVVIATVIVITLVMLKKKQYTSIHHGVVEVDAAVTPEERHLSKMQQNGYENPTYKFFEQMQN

Consider `C#CCN(C)CCCCOc1ccc2ccc(=O)oc2c1`, for which the “inhibition (INH)” value in series [1] is “Active”. For the same molecule, the half-maximal inhibitory concentration (IC50) in series [2] amounted to 3.28 µM; in series [3], 0.027 µM. Also, in the series listed under Homo sapiens, the Ratio IC50 came to 121. In addition, the inhibition in [4] worked out at 54%. For the same molecule, the Papp at 16 h in [5] came to 89.2 nm/s. Further, the Activity result in the series on PC-12, in the series on Mus musculus [6], with Mus musculus [7], in the series on Mus musculus [8], in the series on Mus musculus [9] and in the series with Mus musculus [10] was “Non-Toxic” in each case. Moreover, the Activity result with Mus musculus [11], in the series with Mus musculus [12], with Mus musculus [13] and in the series on Mus musculus [14] was “Non-Toxic” each time.
